The test system of series [1] is Jurkat. Put plainly: Concentration required to reduce growth of human jurkat leukemia cells to 50% of control cultures, determined using a 72 hr continuous exposure. In kind it is functional, cell-based. The method, boiled down:
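Human Jurkat leukemia cells given continuous drug exposure for 72 h, then counted on a hemocytometer. IC50 is the concentration that cuts cell growth to 50% of untreated controls. Values are means of at least two independent determinations, with variation typically ±15%.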

Series [2] deals with Plasmodium falciparum. Put plainly: Inhibitory concentration IC50 against Plasmodium falciparum K1 by [3H]hypoxanthine uptake over 24 hr. The format is functional, organism-based. The method, boiled down: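 K1 strain of P. falciparum (chloroquine- and pyrimethamine-resistant) in infected erythrocyte suspensions at 0.5% initial parasitemia, exposed to drug for 24 h at 37 °C. Read-out is [3H]hypoxanthine incorporation into parasites. IC50 is the concentration giving 50% inhibition relative to untreated controls.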

The nature of series [3]: In vitro therapeutic index value is the ratio between IC50 values of [J] and [P]. The format is cell-based. The following applies: human, Jurkat cells; read-out: TI.
The target in series [4] is T1, DNA topoisomerase 2 (Plasmodium falciparum K1) (UniProt P41001).
T1 sequence (whole entry): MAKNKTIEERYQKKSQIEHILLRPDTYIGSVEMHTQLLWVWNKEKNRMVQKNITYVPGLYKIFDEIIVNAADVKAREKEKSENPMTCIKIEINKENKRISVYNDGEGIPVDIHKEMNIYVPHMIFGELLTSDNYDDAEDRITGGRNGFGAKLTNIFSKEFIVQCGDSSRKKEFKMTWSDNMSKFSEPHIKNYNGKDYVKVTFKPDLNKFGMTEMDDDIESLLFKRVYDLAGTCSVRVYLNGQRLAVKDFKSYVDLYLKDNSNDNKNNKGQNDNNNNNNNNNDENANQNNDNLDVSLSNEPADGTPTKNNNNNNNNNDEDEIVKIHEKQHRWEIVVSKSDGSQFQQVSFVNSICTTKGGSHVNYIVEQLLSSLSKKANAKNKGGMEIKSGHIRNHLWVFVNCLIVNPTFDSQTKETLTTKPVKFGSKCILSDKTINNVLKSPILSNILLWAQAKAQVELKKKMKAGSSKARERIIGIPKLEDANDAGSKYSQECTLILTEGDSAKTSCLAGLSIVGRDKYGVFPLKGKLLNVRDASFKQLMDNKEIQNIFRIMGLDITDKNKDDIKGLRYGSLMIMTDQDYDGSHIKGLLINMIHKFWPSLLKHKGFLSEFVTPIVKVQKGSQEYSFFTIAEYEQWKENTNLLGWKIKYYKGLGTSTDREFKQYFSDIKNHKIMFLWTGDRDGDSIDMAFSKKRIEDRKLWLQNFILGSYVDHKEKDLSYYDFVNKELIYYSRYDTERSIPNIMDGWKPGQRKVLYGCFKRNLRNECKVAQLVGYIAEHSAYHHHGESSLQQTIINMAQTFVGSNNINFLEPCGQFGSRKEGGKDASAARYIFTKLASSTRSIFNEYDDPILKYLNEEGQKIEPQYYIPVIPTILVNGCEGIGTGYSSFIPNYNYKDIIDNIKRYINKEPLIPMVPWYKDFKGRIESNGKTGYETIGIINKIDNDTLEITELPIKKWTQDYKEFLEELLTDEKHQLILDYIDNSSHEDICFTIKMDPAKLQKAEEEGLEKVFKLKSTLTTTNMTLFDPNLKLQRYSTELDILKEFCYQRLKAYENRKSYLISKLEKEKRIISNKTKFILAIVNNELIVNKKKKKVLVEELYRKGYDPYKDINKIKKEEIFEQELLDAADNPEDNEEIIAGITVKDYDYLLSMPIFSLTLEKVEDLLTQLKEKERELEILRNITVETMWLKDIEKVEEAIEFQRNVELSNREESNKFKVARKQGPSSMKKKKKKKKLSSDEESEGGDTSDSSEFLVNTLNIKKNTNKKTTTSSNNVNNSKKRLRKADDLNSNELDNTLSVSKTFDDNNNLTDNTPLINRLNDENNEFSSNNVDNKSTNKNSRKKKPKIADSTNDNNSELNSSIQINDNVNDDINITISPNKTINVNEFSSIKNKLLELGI
Description: Minimum inhibitory concentration required to completely inhibit topoisomerase II activity from Plasmodium falciparum was determined using P4 DNA […] assay.

The target in series [5] is DNA topoisomerase II (Homo sapiens) (UniProt P11388+Q02880). Description: Minimum inhibitory concentration required to completely inhibit topoisomerase II activity from jurkat human leukemia cells was determined using P4 DNA unknotting assay. The method, boiled down:
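Enzyme is a partially purified topoisomerase II extract from midlog Jurkat cells, made by sonication in Tris pH 8/KCl/MgCl2/EGTA buffer with protease inhibitors, then PEG/KCl precipitation. Extract is diluted to a set P4 DNA unknotting activity. Proteinase K method scores unknotting and linearization of phage P4 DNA on 0.7% agarose gels stained with ethidium bromide. MIC is the concentration giving complete inhibition.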

Converted amounts (≈) assume the structure as drawn.

In general, IC50 refers to the concentration needed to halve the response being measured. A higher IC50 goes with a need for much substance. As to `[N-]=[N+]=Nc1ccc2c(Nc3ccc(S(N)(=O)=O)cc3)c3ccc(N=[N+]=[N-])cc3nc2c1`, the half-inhibitory concentration (IC50) in series [1] came out at 2500 nM; in series [2], 30 nM. Besides, the selectivity ratio in series [3] is 83.

`COc1cc(NS(C)(=O)=O)ccc1Nc1c2ccc(N(C)C)cc2nc2cc(N(C)C)ccc12`: the IC50 in series [1] was < 1000 nM; in series [2] it was 400 nM. For the same compound, the selectivity ratio in series [3] is < 2.5.

For `CNC(=O)c1ccc(Nc2c3ccc(N)cc3nc3cc(N)ccc23)cc1`, the IC50 is > 20000 nM in series [1] and 40 nM in series [2]. Besides, in series [3], the selectivity ratio was > 500.

For the compound `Nc1ccc2c(Nc3ccccc3)c3ccc(N)cc3nc2c1`, the IC50 in series [1] stood at 15000 nM; in series [2] it was 300 nM. In series [3], the selectivity ratio stood at 50.

Regarding `CN(C)Cc1ccc(Nc2c3ccccc3nc3ccccc23)cc1`, the IC50 in series [1] came out at 7500 nM; in series [2], 150 nM. The selectivity ratio in series [3] was 50.

Consider `Nc1ccc2c(Nc3ccc(S(=O)(=O)N4CCCCC4)cc3)c3ccc(N)cc3nc2c1`, for which the IC50 in series [1] came out at 14000 nM; in series [2], 1400 nM. In series [3], the selectivity ratio turned out to be 10.

Consider `COc1ccc2c(Nc3ccc(S(N)(=O)=O)cc3)c3ccc(OC)cc3nc2c1`, for which the figures for the IC50 in series [1] and in series [2] were 3100 nM and > 10000 nM, respectively. The MIC in series [4] and in series [5] was > 100 µM throughout. For the same compound, in series [3], the selectivity ratio was < 3.2.

For the compound `COc1cc(Nc2c3ccccc3nc3ccccc23)ccc1NS(C)(=O)=O` [o-Amsacrine], the results for the IC50 in series [1] and in series [2] were 10000 nM and 26000 nM, respectively. Moreover, the selectivity ratio in series [3] came to 0.4.

Take `CS(=O)(=O)Nc1ccc(Nc2c3ccc(N)cc3nc3cc(N)ccc23)cc1`: the IC50 in series [1] was found to be 1000 nM; in series [2], 30 nM. Further, the MIC in series [4] turned out to be 6 µM (≈ 2.36 µg/mL); in series [5] it was 10 µM (≈ 3.93 µg/mL). For the same compound, in series [3], the selectivity ratio is 33.

For `NS(=O)(=O)c1ccc(Nc2c3ccc(Cl)cc3nc3cc(Cl)ccc23)cc1`, the IC50 in series [1] is > 20000 nM; in series [2], > 10000 nM. Further, the MIC in series [4] was 100 µM (≈ 41.8 µg/mL); in series [5], > 100 µM.

`CN(C)Cc1ccc(Nc2c3ccccc3nc3cc(N)ccc23)cc1`: the IC50 in series [1] came to 2500 nM; in series [2], 250 nM. For the same compound, the selectivity ratio in series [3] came to 10.

Regarding `CN(C)c1ccc2c(Nc3ccccc3)c3ccc(N(C)C)cc3nc2c1`, the half-inhibitory concentration (IC50) in series [1] amounted to 1400 nM; in series [2] it was 2400 nM. Also, the selectivity ratio in series [3] was 0.6.

With `CN(C)Cc1ccc(Nc2c3ccc(Cl)cc3nc3cc(Cl)ccc23)cc1`, the IC50 in series [1] was found to be 5000 nM; in series [2], 250 nM. Further, the selectivity ratio in series [3] was found to be 20.

For the compound `CS(=O)(=O)Nc1ccc(Nc2c3ccccc3nc3cc(N)ccc23)cc1`, the IC50 in series [1] amounted to 2000 nM; in series [2], 3000 nM. Moreover, the selectivity ratio in series [3] was determined as 0.7.

As for `CS(=O)(=O)Nc1ccc(Nc2c3ccccc3nc3ccccc23)cc1`, the values for the IC50 in series [1] and in series [2] were < 1000 nM and 3000 nM, respectively. Also, the selectivity ratio in series [3] is < 0.3.

Consider `Cc1ccc(Nc2c3ccc(N)cc3nc3cc(N)ccc23)cc1`, for which the IC50 in series [1] came out at 3000 nM; in series [2] it was 150 nM. Also, the selectivity ratio in series [3] was determined as 20.

Consider `CN(C)C(=O)c1ccc(Nc2c3ccc(N)cc3nc3cc(N)ccc23)cc1`, for which the values for the IC50 in series [1] and in series [2] were > 20000 nM and 600 nM, respectively. Also, the selectivity ratio in series [3] is > 33.

On to `[N-]=[N+]=Nc1ccc2c(Nc3ccc(C(N)=O)cc3)c3ccc(N=[N+]=[N-])cc3nc2c1`, for which the concentration for half-maximal inhibition (IC50) in series [1] is 1500 nM; in series [2] it was 60 nM. In addition, the MIC in series [4] is 50 µM (≈ 19.8 µg/mL); in series [5], > 100 µM. In addition, in series [3], the selectivity ratio amounted to 25.

In the case of `COc1ccc(Nc2c3ccc(N)cc3nc3cc(N)ccc23)cc1`, the concentration for half-maximal inhibition (IC50) in series [1] turned out to be 4000 nM; in series [2], 150 nM. The MIC in series [4] stood at 6 µM (≈ 1.98 µg/mL); in series [5] it was 20 µM (≈ 6.61 µg/mL). Besides, the selectivity ratio in series [3] was found to be 27.

As to `Nc1ccc2c(Nc3ccc(O)cc3)c3ccc(N)cc3nc2c1`, the concentration for half-maximal inhibition (IC50) was 10000 nM in series [1] and 50 nM in series [2]. The MIC in series [4] was determined as 6 µM (≈ 1.9 µg/mL); in series [5], 20 µM (≈ 6.33 µg/mL). Also, in series [3], the selectivity ratio is 200.

Consider `CNc1ccc(Nc2c3ccccc3nc3cc(N)ccc23)cc1`, for which the IC50 in series [1] came out at 500 nM; in series [2], 320 nM. The selectivity ratio in series [3] was found to be 1.6.

As for `COc1cc(Nc2c3ccc(N)cc3nc3cc(N)ccc23)ccc1NS(C)(=O)=O`, the half-inhibitory concentration (IC50) in series [1] was found to be 8500 nM; in series [2], 500 nM. Besides, the selectivity ratio in series [3] is 17.

`Nc1ccc(Nc2c3ccccc3nc3ccccc23)cc1`: the concentration for half-maximal inhibition (IC50) in series [1] was 750 nM; in series [2], 1500 nM. In addition, in series [3], the selectivity ratio was 0.5.

On to `Nc1ccc(Nc2c3ccccc3nc3cc(N)ccc23)cc1`, for which the IC50 is 750 nM in series [1] and 100 nM in series [2]. Besides, in series [3], the selectivity ratio is 7.5.

On to `CCCCCNCc1ccc(Nc2c3ccc(N)cc3nc3cc(N)ccc23)cc1`, for which the IC50 in series [1] is 16000 nM; in series [2], 600 nM. In addition, in series [3], the selectivity ratio came out at 27.

As for `CN(C)S(=O)(=O)c1ccc(Nc2c3ccc(N)cc3nc3cc(N)ccc23)cc1`, the figures for the IC50 in series [1] and in series [2] were 5000 nM and 160 nM, respectively. Moreover, in series [3], the selectivity ratio turned out to be 31.

As to `COc1cc(NS(C)(=O)=O)ccc1Nc1c2ccccc2nc2cc(N)ccc12`, the IC50 in series [1] is < 1000 nM; in series [2], 200 nM. Moreover, the selectivity ratio in series [3] was < 5.

With `CNc1ccc(Nc2c3ccc(N)cc3nc3cc(N)ccc23)cc1`, the concentration for half-maximal inhibition (IC50) in series [1] turned out to be 11500 nM; in series [2], 160 nM. For the same compound, in series [3], the selectivity ratio was 72.

Consider `COc1cc(NS(C)(=O)=O)ccc1Nc1c2ccc(N)cc2nc2cc(N)ccc12`, for which the IC50 in series [1] was 800 nM; in series [2] it was 100 nM. In addition, the selectivity ratio in series [3] amounted to 8.

Consider `Nc1ccc2c(Nc3ccc(CN4CCCCC4)cc3)c3ccc(N)cc3nc2c1`, for which the IC50 in series [1] was > 20000 nM; in series [2] it was 200 nM. Further, the selectivity ratio in series [3] was > 100.

On to `COc1cc(NS(C)(=O)=O)ccc1Nc1c2ccccc2nc2ccccc12` [AMSACRINE], for which the half-inhibitory concentration (IC50) in series [1] is < 1000 nM; in series [2] it was 600 nM. In series [3], the selectivity ratio was < 1.5.

For `CNc1ccc(Nc2c3ccccc3nc3ccccc23)cc1`, the half-maximal inhibitory concentration (IC50) in series [1] is 1500 nM; in series [2], 400 nM. In addition, the selectivity ratio in series [3] turned out to be 3.8.

For `CN(C)c1ccc(Nc2c3ccccc3nc3ccccc23)cc1`, the half-inhibitory concentration (IC50) is < 1000 nM in series [1] and 470 nM in series [2]. Besides, the selectivity ratio in series [3] is < 2.

In the case of `COc1cc(N=c2c3ccccc3[nH]c3cc(N)ccc23)ccc1NS(C)(=O)=O`, the results for the IC50 in series [1] and in series [2] were < 1000 nM and 2700 nM, respectively. Also, the selectivity ratio in series [3] is < 0.4.

Turning to `CN(C)c1ccc(Nc2c3ccccc3nc3cc(N)ccc23)cc1`, the IC50 is < 1000 nM in series [1] and 290 nM in series [2]. Further, the selectivity ratio in series [3] is < 3.5.

The record behind these values is ChEMBL document CHEMBL1127825, “Synthesis and in vitro evaluation of 9-anilino-3,6-diaminoacridines active against a multidrug-resistant strain of the malaria parasite Plasmodium falciparum” (J Med Chem, 1994).
